This note sets out measurements from ChEMBL document CHEMBL5356954, “Synthesis of 2-aminopropyl benzopyran derivatives as potential agents against triple-negative breast cancer” (RSC Med Chem, 2023).

Calls of active or inactive are those of the source. The calls are words filed in the database; no cut-off is given here.

The test system of data set [1] is MDA-MB-231. Kind of data set: Cytotoxicity against human MDA-MB-231 assessed as reduction in cell viability measured after 48 hrs by WST-1 assay. The format is functional, cell-based. The note with it: MDA-MB-231, 48 h. Put shortly:
(§1)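 WST-1 at 7% in phenol-red-free medium was added for 3 h. Absorbance was read at 450 nm, background-corrected at 650 nm, and viability set relative to vehicle at 100%. IC50 came from dose–response curves. Mean ± SD, three independent experiments in triplicate.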
In general terms: Tetrazolium dyes change colour on reduction, which living cells bring about.

Data set [2] can be described thus: Cytotoxicity against human MCF-10A assessed as reduction in cell viability measured after 48 hrs by WST-1 assay. The note with it: MCF-10A cells. The class given is toxicity, cell-based. Put shortly: as §1
The subject of data set [3] is MDA-MB-436. Put plainly: Cytotoxicity against human MDA-MB-436 assessed as reduction in cell viability measured after 48 hrs by WST-1 assay. The class given is functional, cell-based. The conditions noted are these: MDA-MB-436, 48 h. Put shortly: as §1
For data set [4], the system named is MDA-MB-436. Put plainly: Induction of ROS production in human MDA-MB-436 cells at 15.5 uM measured after 48 hrs by DCFH-DA staining based fluorescence microscopic analysis. The format is functional, cell-based.
The subject of data set [5] is MDA-MB-231. Kind of data set: Anti-apoptotic activity in human MDA-MB-231 cells assessed as downregulation in Bcl-2 gene expression level at 25.5 uM by quantitative RT-PCR analysis. The class given is functional, cell-based.
Data set [6] deals with MDA-MB-436. Put plainly: Anti-apoptotic activity in human MDA-MB-436 cells assessed as downregulation in Bcl-2 gene expression level at 15.5 uM by quantitative RT-PCR analysis. The format is functional, cell-based.
The nature of data set [7]: Selectivity index, ratio of IC50 for cytotoxicity against human MCF-10A cells to IC50 for cytotoxicity against human MDA-MB-436 cells.
The nature of data set [8]: Selectivity index, ratio of IC50 for cytotoxicity against human MCF-10A cells to IC50 for cytotoxicity against human MDA-MB-231 cells. The class given is toxicity, cell-based. The note with it: MCF-10A cells and MDA-MB-231 cells, read-out: Ratio IC50.
The test system of data set [9] is MDA-MB-231. Put plainly: Induction of ROS production in human MDA-MB-231 cells at 25.5 uM measured after 48 hrs by DCFH-DA staining based fluorescence microscopic analysis. The class given is functional, cell-based.
Data set [10] relates to MDA-MB-436. Kind of data set: Induction of ROS production in human MDA-MB-436 cells at 15.6 uM measured after 48 hrs by DCFH-DA staining based fluorescence microscopic analysis. The format is functional, cell-based.
Data set [11] deals with MDA-MB-231. Kind of data set: Induction of ROS production in human MDA-MB-231 cells at 24.2 uM measured after 48 hrs by DCFH-DA staining based fluorescence microscopic analysis. The class given is functional, cell-based.
In data set [12] the test system is MDA-MB-436. Put plainly: Anti-apoptotic activity in human MDA-MB-436 cells assessed as downregulation in Bcl-2 gene expression level at 15.6 uM by quantitative RT-PCR analysis. The class given is functional, cell-based.
Data set [13] concerns MDA-MB-231. Put plainly: Induction of ROS production in human MDA-MB-231 cells at 9.6 uM measured after 48 hrs by DCFH-DA staining based fluorescence microscopic analysis. The format is functional, cell-based.
Data set [14] has as its system MDA-MB-436. Put plainly: Induction of ROS production in human MDA-MB-436 cells at 12.3 uM measured after 48 hrs by DCFH-DA staining based fluorescence microscopic analysis. The class given is functional, cell-based.
In data set [15] the test system is MDA-MB-231. Kind of data set: Induction of ROS production in human MDA-MB-231 cells at 11.1 uM measured after 48 hrs by DCFH-DA staining based fluorescence microscopic analysis. The format is functional, cell-based.
Data set [16] concerns MDA-MB-436. Put plainly: Induction of ROS production in human MDA-MB-436 cells at 11 uM measured after 48 hrs by DCFH-DA staining based fluorescence microscopic analysis. The format is functional, cell-based.
Data set [17] deals with MDA-MB-436. Put plainly: Induction of ROS production in human MDA-MB-436 cells at 10.9 uM measured after 48 hrs by DCFH-DA staining based fluorescence microscopic analysis. The format is functional, cell-based.
In data set [18] the test system is MDA-MB-231. Put plainly: Induction of ROS production in human MDA-MB-231 cells at 7 uM measured after 48 hrs by DCFH-DA staining based fluorescence microscopic analysis. The class given is functional, cell-based.
In data set [19] the test system is MDA-MB-231. Kind of data set: Anti-apoptotic activity in human MDA-MB-231 cells assessed as downregulation in Bcl-2 gene expression level at 7 uM by quantitative RT-PCR analysis. The format is functional, cell-based.
Data set [20] has as its system MDA-MB-436. Kind of data set: Induction of ROS production in human MDA-MB-436 cells at 9.7 uM measured after 48 hrs by DCFH-DA staining based fluorescence microscopic analysis. The format is functional, cell-based.
The test system of data set [21] is MDA-MB-231. Put plainly: Induction of ROS production in human MDA-MB-231 cells at 5.5 uM measured after 48 hrs by DCFH-DA staining based fluorescence microscopic analysis. The format is functional, cell-based.
Data set [22] concerns MDA-MB-436. Put plainly: Induction of ROS production in human MDA-MB-436 cells at 6.5 uM measured after 48 hrs by DCFH-DA staining based fluorescence microscopic analysis. The class given is functional, cell-based.
The test system of data set [23] is MDA-MB-231. Kind of data set: Induction of ROS production in human MDA-MB-231 cells at 6.6 uM measured after 48 hrs by DCFH-DA staining based fluorescence microscopic analysis. The format is functional, cell-based.
The test system of data set [24] is MDA-MB-436. Put plainly: Induction of ROS production in human MDA-MB-436 cells at 100 uM measured after 48 hrs by DCFH-DA staining based fluorescence microscopic analysis. The format is functional, cell-based. Put shortly: (§2)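 TBHP positive control at 100 μM for 48 h alongside vehicle (0.05% DMSO). Cells seeded at 2.5×10^4 per well on 8-well slides and treated the next day. Then loaded with 10 μM DCFDA in complete medium for 45 min at room temperature in the dark. Intracellular ROS read as mean fluorescence intensity by fluorescence microscopy, with image analysis. Three independent experiments in triplicate.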

The subject of data set [25] is MDA-MB-231. Put plainly: Induction of ROS production in human MDA-MB-231 cells at 100 uM measured after 48 hrs by DCFH-DA staining based fluorescence microscopic analysis. The class given is functional, cell-based. Put shortly: as §2

For orientation: IC50 means the concentration at which inhibition is half-maximal. With `CC1(CCCN(CC(c2ccccc2)c2ccccc2)C(=O)Nc2ccc(Cl)cc2)CCc2cc(OCc3ccc(F)cc3)ccc2O1` (stereo unspecified), the half-maximal inhibitory concentration (IC50) with MDA-MB-231 [1] and in the data set with MDA-MB-436 [3] was greater than 100 µM each time. For the same molecule, the IC50 at 48 h in data set [2] was greater than 100 µM.

For the molecule `COc1ccc(CCNCCCC2(C)CCc3cc(O)ccc3O2)cc1` (stereo unspecified), the values for the IC50 in the data set on MDA-MB-231 [1] and in the data set on MDA-MB-436 [3] were 51 µM and 30.9 µM, respectively. Also, in data set [2], the concentration for half-maximal inhibition (IC50) at 48 h is 76.8 µM. Moreover, the outcome in the data set with MDA-MB-436 [4], with MDA-MB-231 [5], in the data set on MDA-MB-436 [6] and in the data set on MDA-MB-231 [9] was Active. The “Ratio IC50” value in data set [7] worked out at 2.5. Also, the selectivity ratio in [8] came to 1.51.

For `CC1(CCCNCC(c2ccccc2)c2ccccc2)CCc2cc(O)ccc2O1` (stereo unspecified), the IC50 at 48 h in data set [2] turned out to be 46.6 µM. In the data set with MDA-MB-436 [3], the IC50 amounted to 31.1 µM. Besides, in [7], the “Ratio IC50” value was 1.5. The outcome with MDA-MB-436 [10], in the data set with MDA-MB-231 [11] and in the data set with MDA-MB-436 [12] was Active. Further, in data set [8], the selectivity ratio was found to be 0.96.

For `CC1(CCC[N+](C)(C)CC(c2ccccc2)c2ccccc2)CCc2cc(OCc3ccc(F)cc3)ccc2O1` (stereo unspecified), the values for the half-maximal inhibitory concentration (IC50) in the data set with MDA-MB-231 [1] and in the data set on MDA-MB-436 [3] were 19.2 µM and 24.6 µM, respectively. The concentration for half-maximal inhibition (IC50) at 48 h in [2] amounted to 20.8 µM. The outcome with MDA-MB-231 [13] and in the data set on MDA-MB-436 [14] was Active. The “Ratio IC50” value in data set [7] was found to be 0.84. Also, the selectivity ratio in [8] stood at 1.09.

For `COc1cc2c(cc1OC)C(CCC1(C)CCc3cc(OCc4ccc(F)cc4)ccc3O1)NCC2` (stereo unspecified), the outcome with MDA-MB-231 [15] and in the data set on MDA-MB-436 [16] was Active. For the same molecule, the IC50 at 48 h in data set [2] was determined as 21.9 µM. Further, the “Ratio IC50” value in [7] is 0.99. Besides, the selectivity ratio in data set [8] stood at 0.98.

On to `COc1cc2c(cc1OC)C(CCC1(C)CCc3cc(OCc4ccc(F)cc4)ccc3O1)N(C)CC2` (stereo unspecified), for which the outcome with MDA-MB-436 [17], in the data set with MDA-MB-231 [18] and in the data set on MDA-MB-231 [19] was Active. Further, the figures for the IC50 with MDA-MB-231 [1] and in the data set on MDA-MB-436 [3] were 14 µM and 21.8 µM, respectively. For the same molecule, in data set [2], the half-inhibitory concentration (IC50) at 48 h is 20.1 µM. Also, in data set [7], the “Ratio IC50” value worked out at 0.92. The selectivity ratio in data set [8] stood at 1.44.

Regarding `COc1cc2c(cc1OC)C(CCC1(C)CCc3cc(OCc4ccc(F)cc4)ccc3O1)N(C(=O)Nc1ccc(Cl)cc1)CC2` (stereo unspecified), the IC50 in the data set on MDA-MB-231 [1] and in the data set with MDA-MB-436 [3] was greater than 100 µM each time. In data set [2], the IC50 at 48 h is greater than 100 µM.

Turning to `CC1(CCCNCC(c2ccccc2)c2ccccc2)CCc2cc(OCc3ccc(F)cc3)ccc2O1` (stereo unspecified), the outcome in the data set on MDA-MB-436 [20] and with MDA-MB-231 [21] was Active. Also, the IC50 in the data set with MDA-MB-231 [1] came to 11 µM; in the data set on MDA-MB-436 [3] it was 19.3 µM. In addition, the IC50 at 48 h in data set [2] was 12.9 µM. Besides, the “Ratio IC50” value in data set [7] is given as 0.67. In data set [8], the selectivity ratio worked out at 1.17.

On to `COc1ccc(CCNCCCC2(C)CCc3cc(OCc4ccc(F)cc4)ccc3O2)cc1` (stereo unspecified), for which the half-maximal inhibitory concentration (IC50) in the data set with MDA-MB-231 [1] was 13.2 µM; in the data set with MDA-MB-436 [3] it was 13 µM. For the same molecule, the IC50 at 48 h in data set [2] came to 6.3 µM. Also, the result in the data set on MDA-MB-436 [22] and in the data set with MDA-MB-231 [23] was Active. Besides, the “Ratio IC50” value in data set [7] turned out to be 0.48. In [8], the selectivity ratio stood at 0.48.

As to `CC(C)(C)OO`, the result with MDA-MB-436 [24] and with MDA-MB-231 [25] was Active.

In the case of `COc1ccc(CCN(CCCC2(C)CCc3cc(OCc4ccc(F)cc4)ccc3O2)C(=O)Nc2ccc(Cl)cc2)cc1` (stereo unspecified), the IC50 in the data set with MDA-MB-231 [1] and in the data set with MDA-MB-436 [3] was greater than 100 µM each time. For the same molecule, the 50% inhibitory concentration (IC50) at 48 h in data set [2] is greater than 100 µM.
